This is one part of a sample in which hits are shown more often than they occur.
HCT116 PTEN-null – growth suppression of PTEN-null HCT116, primary screen, cell-based, CellTiter-Glo | HCT116 PTEN-null viability, 60 h; hits give low values | viability, % at 10 µM | actives 1.2% (n = 140,000);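 active = viability at or below a set limit, 4 SD under the median of all tested compounds, cut at about 3.7% in these data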;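 also: PTEN knockout HCT116 line with beta catenin targeted HCT116 as companion control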
HUVEC inhibit – inhibitors of HUVEC proliferation, primary screen, cell-based, 384-well. CellTiter-Glo luminescence, 72 h; hits give low values. viability, % at 10 µM (by protocol). actives 1.1% (n = 86,000);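 active = viability at or below 30%; inactive = viability above 30%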;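 also: 100% = median luminescence of DMSO-only cell control wells on each plate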
HCT116 bCat-KO – primary screen for growth suppressors in beta-catenin knockout HCT116 cells (colon tumor, human); HCT116 beta-catenin knockout viability, CellTiter-Glo, 60 h; hits give low values; viability, % at 10 µM; actives 1.5% (n = 140,000); AID 818, 2007;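 active = viability at or under a set limit, the compound median less 4 SD, cut at about 6% in these data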;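 also: 0% = Hyamine 1622 control at 20 µM and 100% = untreated cell control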
H69AR growth 86K – proliferation blockers of H69AR lung cancer cells, primary screen, cell-based, human, 86K library. H69AR lung tumor viability, ATP luminescence, 72 h; hits give low values. viability, % at 10 µM. actives 6% (n = 85,000). AID 598, 2007;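 active = viability at or below 40%; inactive = viability above 40%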;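 also: multidrug resistant small cell line overexpressing MRP-1 efflux transporter; 100% = mean luminescence of untreated control wells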
Lung fibro prol – antiproliferative effect on LL 47 fibroblasts – human, LL 47 cells, CellTiter-Glo luminescence, primary screen; LL 47 human lung fibroblast viability, ATP luminescence; hits give low values; viability, % at 10 µM; actives 1.1% (n = 85,000);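 active = viability at or below 50% in the single dose screen; inactive = viability above 50%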;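 also: compound exposure lasted 72 h before the ATP readout; 100% = median luminescence of untreated cell-only wells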
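Test system: LL 47 human lung fibroblasts / Incubation: 72 h compound exposure at 37 °C after overnight plating / Technique: luminescent ATP detection, CellTiter-Glo / Compound dosing: 0.1% DMSO in all compound wells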
Starred values were filed as active, the others as inactive; x = no result shown.

SMILES	HCT116 PTEN-null	HUVEC inhibit	HCT116 bCat-KO	H69AR growth 86K	Lung fibro prol
CCOc1cc(CNC2CCCC2)cc(Cl)c1OCc1ccc(F)cc1	0.9*	x	0.9*	x	x
CCOc1cccc(NCc2cc3c(C(C)(C)C)nn(-c4ccccc4)c3[nH]c2=O)c1	92	100	84	48	91
O=C(/C=C/c1cccc2ccccc12)c1ccncc1	0.9*	x	1.0*	x	x
COC(=O)c1cc(=O)n(Cc2cccs2)c(=NCc2cccs2)s1	86	x	92	x	x
CC1Cc2ccccc2N1C(=O)CCn1c(=O)sc2ccccc21 (stereo unspecified)	x	81	x	89	99
CCOCCCNS(=O)(=O)c1cc(Br)cc2c1N(C(=O)C1CC1)CC2	97	105	98	87	106
CN(C)c1ccc(NC(=O)CC(NCc2ccccn2)C(=O)O)cc1 (stereo unspecified)	99	x	99	x	x
CCOc1cc(-c2c(C#N)c(N)nc3c2CCc2ccccc2-3)ccc1O	47	x	50	x	x
COc1cc(C(=O)OCC(=O)c2cc(C)n(C)c2C)cc(NC(=O)c2ccco2)c1OC	88	27*	87	11*	84
COC(=O)C1CCCN1S(=O)(=O)c1ccc2ccccc2c1 (stereo unspecified)	54	100	58	33*	90
COc1ccc(OC)c(/C=C/C(=O)c2ccc(Cl)cc2)c1	3.1*	x	2.9*	x	x
COc1cc2nc(SCC(=O)NC3CC3)n(CCC3=CCCCC3)c(=O)c2cc1OC	x	25*	x	34*	76
COC(=O)C1=C(C)Nc2c(c(=O)n(C)c(=O)n2C)C1c1ccncc1 (stereo unspecified)	96	x	94	x	x
O=C(Nc1cnn(Cc2ccc(Cl)cc2Cl)c1)c1cc(-c2cccs2)on1	86	66	100	19*	97
COc1cc(C(=S)N2CCCC2)cc(OC)c1O	96	95	108	92	97
COc1ccc(C(=O)/C=C/Nc2ccc(S(=O)(=O)Nc3onc(C)c3C)cc2)cc1	101	x	102	x	x
COCC(=O)Nc1nc2ccccc2s1	114	109	96	94	99
Cc1cc(C)c(S(=O)(=O)Nc2cccc(/C=C/C(=O)O)c2)c(C)c1	107	x	100	x	x
CC(C)C[C@H](NC(=O)OC(C)(C)C)C(=O)N/N=C/C1=Cc2ccccc2OC1C (stereo partly specified)	50	74	58	89	94
CC(=O)Nc1ccc(S(=O)(=O)Oc2ccc(C=O)cc2)cc1	91	x	95	x	x
O=C(Nc1cccc(Cl)c1)Nc1nnc(-c2ccncc2)s1	3.2*	x	3.8*	x	x
Cc1ccn2cc(-c3ccc(NC(=O)c4ccco4)cc3)nc2c1	76	x	71	x	x
C=CCOC(=O)C(C#N)c1nc2ccccc2nc1N1CCC(C(=O)OCC)CC1 (stereo unspecified)	78	91	86	39*	97
O=C(Nc1ccc(C(F)(F)F)cc1)c1cccnc1N1CCOCC1	91	82	95	39*	83
CCc1ccc(-c2cc(C(=O)N3N=C(C(F)F)CC3(O)C(F)F)c3ccccc3n2)cc1 (stereo unspecified)	3.5*	x	7	x	x
SMILES	HCT116 PTEN-null	HUVEC inhibit	HCT116 bCat-KO	H69AR growth 86K	Lung fibro prol
CN1C(=O)C(O)(CC(=O)c2ccc3c(c2)OCO3)c2ccccc21 (stereo unspecified)	110	109	106	89	96
CCN(CC)S(=O)(=O)c1ccc(NC(=O)Nc2cccc(C(F)(F)F)c2)cc1	1.8*	x	1.4*	x	x
OC1C2(Cc3ccccc3)CN3CCN(C2)CC1(Cc1ccccc1)C3 (stereo unspecified)	90	104	71	94	108
Cc1ccc(C(=O)Nc2ccc3cn[nH]c3c2)cc1S(=O)(=O)N1CCCCC1	61	99	73	30*	93
Clc1ccc(Cn2cc(/C=N/n3cnnc3)c3ccccc32)c(Cl)c1	86	13*	84	75	76
CCn1c(SCC(=O)N2CCOCC2)nc2oc3c(Cl)cc(Cl)cc3c(=O)c2c1=O	13	88	11	14*	87
Cc1cc(Cl)ccc1N=c1ssnc1Cl	58	40	13	2.2*	101
Cc1ccccc1Nc1nnc(SCC(=O)NC(=O)NCc2ccco2)s1	74	85	64	32*	93
NS(=O)(=O)c1ccc(CCNC(=O)CSc2ccccc2)cc1	89	x	104	x	x
COc1ccc(-c2c3c(nc4sc(C(=O)Nc5ccccc5)c(N)c24)CCC3)cc1	x	43	x	30*	80
N#CC1=C(N)C(C#N)(C#N)[C@H](c2c(F)cccc2F)[C@H]2CC3(CC=C12)OCCO3	37	48	43	3.0*	59
O=C(CNC(=O)c1ccc2ccccc2c1)OCC(=O)N1CCN(S(=O)(=O)c2ccc3ccccc3c2)CC1	88	x	83	x	x
O=C(CSc1nnnn1C1CCCCC1)NCc1ccccc1	88	100	91	92	101
O=S(=O)(Nc1cccc2cccnc12)c1ccc(S(=O)(=O)N2CCCC2)cc1	3.8*	54	9	6.0*	57
O=C(Nc1ccc2nc(-c3ccccn3)[nH]c2c1)C1CCCCC1	89	78	95	26*	99
O=C(Cn1cnc2sc(-c3ccccc3)cc2c1=O)NCc1ccccc1	2.2*	51	2.1*	22*	65
COc1ccccc1C(c1nnnn1Cc1ccccc1)N1CCN(C2CCCC2)CC1 (stereo unspecified)	94	88	86	76	90
CSCCC(NC(=O)c1ccccc1Br)C(=O)Nc1ccc(C)cc1 (stereo unspecified)	102	x	98	x	x
CC(=O)SC(C[N+](=O)[O-])c1cn(C(C)=O)c2ccccc12 (stereo unspecified)	89	101	75	2.3*	2.6*
Cc1ccc(C(=O)C[n+]2cc(-c3ccc(C)cc3)n3c2CCCCC3)cc1	5	x	3.5*	x	x
Cn1c(=O)c2c(ncn2CC(=O)N/N=C/C=C/c2ccccc2)n(C)c1=O	83	x	85	x	x
COc1ccc(S(=O)(=O)N2CCOCC2)cc1NC(=O)c1cccc2c(=O)c(C)c(-c3ccccc3)oc12	62	x	65	x	x
O=C(CCCCn1c(=O)c2ccccc2n(CC(=O)Nc2cccc(F)c2)c1=O)NCc1ccco1	102	88	98	92	75
Cc1ccc(NN2C(=O)C=C(c3ccc(Cl)cc3)C2=O)cc1	10	53	42	2.3*	87
CN(Cc1ccccc1)C(=O)CCSc1nc(-c2ccc3c(c2)OCO3)cc(C(F)(F)F)n1	62	95	69	77	105
COc1ccc(-c2nnn(CC(=O)N(Cc3cccs3)C(C)C(=O)NC3CCCC3)n2)cc1OC (stereo unspecified)	83	91	69	105	92
COc1ccc(CN(CCC(c2ccccc2)c2ccc(OC(C)C)cc2)C(=O)CCl)cc1OC (stereo unspecified)	1.5*	x	1.5*	x	x

Source: PubChem BioAssay (SRMLSC)
